Assay results published in ChEMBL document CHEMBL5053496, “Antibacterial sulfonimidamide-based oligopeptides as type I signal peptidase inhibitors: Synthesis and biological evaluation” (Eur J Med Chem, 2021).
≈ marks a conversion by molar mass, not a printed value.

Assays:
[1] = test system: Pseudomonas aeruginosa; assay: Antibacterial activity against wild type Pseudomonas aeruginosa PAO1 assessed as inhibition of bacterial growth measured after 16 to 20 hrs; assay type: functional; conditions: time 16-20 hrs
Summary of the method: (§1)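 Read visually as complete growth inhibition by the unaided eye, with medium-only wells as control.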

[2] = Hemolytic activity against human RBC assessed as hemolysis measured after 45 mins; assay type: ADME, tissue-based, Erythrocyte; conditions: red blood cells (RBC), read-out: Activity
Summary of the method: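 Human RBCs from heparinized blood, washed three times in Tyrode buffer pH 7.4. Final 100 µM compound, 1% DMSO, 50% RBC; 37 °C, 45 min, shaking 250 rpm. Cells spun off, supernatant hemoglobin read at 540 nm. Percent hemolysis relative to 2% Triton X-100 full lysis and buffer-only negative control.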

[3] = test system: Escherichia coli; assay: Antibacterial activity against Escherichia coli harboring tolC efflux defective mutant assessed as inhibition of bacterial growth measured after 16 to 20 hrs; assay type: functional; conditions: time 16-20 hrs
Summary of the method: (§2)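 MIC read visually as the lowest concentration giving complete growth inhibition to the unaided eye, with medium-only wells as the control.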

[4] = Inhibition of Escherichia coli LepB using dabcyl-VEVGGTATA GFSPRGLE-EDANS and dabcyl-KLTGFTVKPVQAIA GYEILE-EDANS-OH as substrates preincubated for 10 mins followed by substrate addition by FRET assay
Summary of the method: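 FRET assay with recombinant E. coli LepB, final about 50 nM. Enzyme pre-incubated with inhibitor 10 min at 22 °C, then substrate added at 8 µM. Linear fluorescence increase from cleavage followed at 22 °C for 2 h. IC50 from non-linear regression of sigmoidal rate vs. inhibitor concentration curves.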

[5] = test system: HepG2; assay: Cytotoxicity against human HepG2 cells assessed as reduction in cell viability measured after 72 hrs by fluorometric assay; assay type: cell-based; conditions: HepG2, 72 h
Summary of the method: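 HepG2 cells grown with L-glutamine 2 mM, passaged twice weekly, used up to 20 passages. Seeded at 1000 cells/well in 384-well plates, exposed 72 h. Fluorescence read-out; survival index (%) = test-well fluorescence as percent of control cultures, blanks subtracted. Assay accepted if control signal-to-noise >10, CV <30%, bortezomib positive control SI <5%.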

[6] = test system: Escherichia coli; assay: Antibacterial activity against Escherichia coli D22 mutant assessed as inhibition of bacterial growth measured after 16 to 20 hrs; assay type: functional; conditions: time 16-20 hrs; summary of the method: as §2
[7] = test system: Pseudomonas aeruginosa; assay: Antibacterial activity against efflux pump deficient Pseudomonas aeruginosa PAO750 assessed as inhibition of bacterial growth measured after 16 to 20 hrs; assay type: functional; conditions: time 16-20 hrs; summary of the method: as §1
[8] = test system: Klebsiella pneumoniae; assay: Antibacterial activity against wild type Klebsiella pneumoniae ATCC 13883 assessed as inhibition of bacterial growth measured after 16 to 20 hrs
[9] = test system: Escherichia coli; assay: Antibacterial activity against wild type Escherichia coli ATCC 25922 assessed as inhibition of bacterial growth measured after 16 to 20 hrs; assay type: functional; conditions: time 16-20 hrs; summary of the method: as §1
[10] = test system: Acinetobacter baumannii; assay: Antibacterial activity against Acinetobacter baumanii ATCC 19606 assessed as inhibition of bacterial growth measured after 16 to 20 hrs; assay type: functional; conditions: ATCC 19606 = CIP 70.34 = JCM 6841, time 16-20 hrs; summary of the method: as §1
[11] = test system: Staphylococcus aureus; assay: Antibacterial activity against staphylococcus aureus ATCC 29213 assessed as inhibition of bacterial growth measured after 16 to 20 hrs; assay type: functional; conditions: time 16-20 hrs; summary of the method: as §1

Structure (SMILES)	MIC [1]	hemolysis at 0.75 h [2]	MIC [3]	IC50 [4]	IC50 [5]	MIC [6]	MIC [7]	MIC [8]	MIC [9]	MIC [10]	MIC [11]
CCCCCCCCCCCCS(=O)(=O)N1CCC[C@H]1C(=O)N[C@H](C(=O)N[C@@H](C)C(=O)NC(CC(N)=O)C(=O)N[C@@H](C)B1O[C@@H]2C[C@H]3C[C@H](C3(C)C)[C@]2(C)O1)[C@@H](C)O (mixture of isomers)	> 64 µg/mL	0.1%	8 µg/mL	56 nM	1200 nM	16 µg/mL	32 µg/mL	> 64 µg/mL	> 64 µg/mL	> 64 µg/mL	< 1 µg/mL
CCCCCCc1ccc(-c2ccc([S@](=N)(=O)N3CCC[C@H]3C(=O)N[C@H](C(=O)N[C@@H](C)C(=O)NC(CC(N)=O)C(=O)N[C@@H](C)B3O[C@@H]4C[C@H]5C[C@H](C5(C)C)[C@]4(C)O3)[C@@H](C)O)cc2)cc1 (mixture of isomers)	> 64 µg/mL	2.15%	4 µg/mL	1070 nM	2950 nM	8 µg/mL	> 64 µg/mL	> 64 µg/mL	> 64 µg/mL	> 64 µg/mL	4 µg/mL
CCCCCCc1ccc(-c2ccc([S@@](=N)(=O)N3CCC[C@H]3C(=O)N[C@H](C(=O)N[C@@H](C)C(=O)NC(CC(N)=O)C(=O)N[C@@H](C)B3O[C@@H]4C[C@H]5C[C@H](C5(C)C)[C@]4(C)O3)[C@@H](C)O)cc2)cc1 (mixture of isomers)	> 64 µg/mL	0.35%	4 µg/mL	1110 nM	2990 nM	32 µg/mL	> 64 µg/mL	> 64 µg/mL	> 64 µg/mL	> 64 µg/mL	4 µg/mL
CCCCCCc1ccc(-c2ccc(S(=O)(=O)N3CCC[C@H]3C(=O)N[C@H](C(=O)N[C@@H](C)C(=O)NC(CC(N)=O)C(=O)N[C@@H](C)B3O[C@@H]4C[C@H]5C[C@H](C5(C)C)[C@]4(C)O3)[C@@H](C)O)cc2)cc1 (mixture of isomers)	> 64 µg/mL	14.5%	> 64 µg/mL	71 nM	580 nM	> 64 µg/mL	> 64 µg/mL	> 64 µg/mL	> 64 µg/mL	> 64 µg/mL	> 64 µg/mL
CCCCCCc1ccc(-c2ccc(S(=O)(=NCCN)N3CCC[C@H]3C(=O)N[C@H](C(=O)N[C@@H](C)C(=O)NC(CC(N)=O)C(=O)N[C@@H](C)B3O[C@@H]4C[C@H]5C[C@H](C5(C)C)[C@]4(C)O3)[C@@H](C)O)cc2)cc1 (stereo not given in full)	> 64 µg/mL	5.32%	16 µg/mL (≈ 16.9 µM)	133 nM	5200 nM	8 µg/mL (≈ 8.43 µM)	> 64 µg/mL	> 64 µg/mL	64 µg/mL (≈ 67.4 µM)	64 µg/mL (≈ 67.4 µM)	< 1 µg/mL
